Measured values: ChEMBL document CHEMBL4138185, “Investigation of the Physical and Bioactive Properties of Bromo- and Iodo-Containing Sponge-Derived Compounds Possessing an Oxyphenylethanamine Core” (J Nat Prod, 2017)
Active and inactive are the calls of the source. No cut-off for these calls is given here.

Assays:
[1] = tested on: Pseudomonas aeruginosa PA103; test: Inhibition of Pseudomonas aeruginosa PA103 T3SS-mediated ExoU secretion at 60 uM after 3 hrs under low calcium medium by SDS-PAGE analysis relative to control
[2] = tested on: Yersinia pseudotuberculosis; test: Growth inhibition of wild-type Yersinia pseudotuberculosis at 60 uM measured at 1 hr interval for 15 hrs; assay type: organism-based; conditions: in vivo
Outline: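 Wild-type Y. pseudotuberculosis grown at room temperature in 2×YT with test agent at 60 μM, kanamycin at 50 μg/mL, or DMSO. Absorbance at 600 nm read every hour over 15 h as the growth measure.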

[3] = tested on: Yersinia pseudotuberculosis; test: Inhibition of wild-type Yersinia pseudotuberculosis T3SS-mediated YopE secretion at 120 uM after 2 hrs under low calcium medium by SDS-PAGE analysis relative to control
[4] = tested on: Yersinia pseudotuberculosis; test: Toxicity against wild-type Yersinia pseudotuberculosis at 60 uM measured after 15 hrs by MTT assay; assay type: organism-based; conditions: in vivo
Outline: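 Wild-type Y. pseudotuberculosis grown at room temperature in 2×YT with test agent at 60 μM, kanamycin at 50 μg/mL, or DMSO. MTT added after 15 h; absorbance at 570 nm used as the metabolic activity read-out.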

[5] = tested on: Yersinia pseudotuberculosis; test: Inhibition of wild-type Yersinia pseudotuberculosis T3SS-mediated YopE secretion at 60 uM after 2 hrs under low calcium medium by SDS-PAGE analysis relative to control
[6] = tested on: Yersinia pseudotuberculosis; test: Inhibition of wild-type Yersinia pseudotuberculosis T3SS-mediated YopE secretion at 30 uM after 2 hrs under low calcium medium by SDS-PAGE analysis relative to control
[7] = tested on: Yersinia pseudotuberculosis; test: Inhibition of wild-type Yersinia pseudotuberculosis T3SS-mediated YopE secretion at 71 uM after 2 hrs under low calcium medium by SDS-PAGE analysis relative to control

In the case of CCC(=O)N(C)CCc1cc(Br)c(OCCCNC(=O)Cc2ccc(O)cc2)c(Br)c1, the inhibition [1] is reported as “inactive”, the “growth inhibition (GI)” value [2] is reported as “Non-Toxic” and the inhibition [3] is reported as > 50%. For the same compound, the Activity [4] was “Non-Toxic”.

CCC(=O)N(C)CCc1ccc(OCCCNC(=O)Cc2ccc(O)cc2)c(Br)c1 was tested, and the inhibition [1] was “inactive”, the “growth inhibition (GI)” value [2] was “Non-Toxic” and the inhibition [5] was > 50%. The Activity [4] was “Non-Toxic”.

For CCC(=O)N(C)CCc1ccc(OCCCNC(=O)Cc2ccc(O)cc2)c(I)c1, the inhibition [1] was “inactive”, the “growth inhibition (GI)” value [2] was “Non-Toxic” and the inhibition [3] was > 50%. For the same compound, the Activity [4] was “Non-Toxic”.

With COc1c(Br)cc(CC(O)C(=O)NCCc2ccc(O)c(I)c2)cc1Br (centres undefined) the inhibition [1] was “inactive”, the “growth inhibition (GI)” value [2] was “Non-Toxic” and the inhibition [5] was > 50%. For the same compound, the Activity [4] was “Non-Toxic”.

COc1c(Br)cc(CC(O)C(=O)NCCc2ccc(O)c(Br)c2)cc1Br (centres undefined) was tested, and the inhibition [1] was “inactive”, the “growth inhibition (GI)” value [2] was “Non-Toxic” and the inhibition [6] was > 50%. For the same compound, the Activity [4] was “Non-Toxic”.

With C/C=C(\C)[C@H](O)[C@H](C)/C=C(C)/C=C/C/C(C)=C/Cc1nc(OC)c(OC)c(O)c1C the inhibition [7] was > 50%.

In the case of CCC(=O)N(C)CCc1ccc(OCCCN(C)C(=O)Cc2ccc(O)cc2)c(Br)c1, the inhibition [1] is reported as “inactive”, the “growth inhibition (GI)” value [2] is reported as “Non-Toxic” and the inhibition [6] is reported as > 50%. The Activity [4] was “Non-Toxic”.

With CCC(=O)N(C)CCc1cc(Br)c(OCCCNC(=O)Cc2ccc(O)cc2)c(I)c1 the inhibition [1] was “inactive”, the “growth inhibition (GI)” value [2] was “Non-Toxic” and the inhibition [6] was > 50%. For the same compound, the Activity [4] was “Non-Toxic”.
